According to ChEMBL document CHEMBL3286111, “Tryptophan hydroxylase 1 (Tph-1)-targeted bone anabolic agents for osteoporosis” (J Med Chem, 2014):
Blank lines part the entries; values can stand above or below the compound they belong to. Active and inactive are the calls of the source. The rule behind the calls is not given here.

Assays:
[1] = Cytotoxicity against rat RBL2H3 cells by MTT assay; type: cell-based; parameters: concentration or dose not given beside the values; details: rbl-2h3
Method in brief: (§1)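 RBL2H3 cells (α-MEM) or PC12 cells (D-MEM), both with 10% FBS, treated at a single dose in 0.1% DMSO; 0.1% DMSO control; 37 °C, 5% CO2. MTT (5 mg/mL) added 4 h before the end, then SDS/DMF lysis buffer (pH 7.2) for 6 h; absorbance read at 570 nm. Cytotoxicity % calculated from background-corrected OD versus control.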

[2] = molecular target: T1, Tryptophan 5-hydroxylase 1 (Rattus norvegicus, UniProt P09810)
T1 sequence (P09810 whole entry): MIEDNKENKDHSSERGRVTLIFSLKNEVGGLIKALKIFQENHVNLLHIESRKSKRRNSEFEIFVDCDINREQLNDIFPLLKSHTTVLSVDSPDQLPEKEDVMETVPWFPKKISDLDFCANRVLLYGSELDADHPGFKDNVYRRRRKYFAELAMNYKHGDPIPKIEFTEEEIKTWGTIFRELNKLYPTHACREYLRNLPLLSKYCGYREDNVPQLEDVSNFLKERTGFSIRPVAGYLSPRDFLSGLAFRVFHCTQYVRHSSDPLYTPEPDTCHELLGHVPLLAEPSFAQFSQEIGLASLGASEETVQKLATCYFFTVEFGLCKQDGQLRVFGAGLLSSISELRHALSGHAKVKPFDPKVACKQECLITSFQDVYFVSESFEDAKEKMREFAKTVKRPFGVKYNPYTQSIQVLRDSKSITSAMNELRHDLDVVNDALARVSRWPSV

Rattus norvegicus [3] = assay: Antiosteoporotic activity in ovariectomized rat assessed as increase in trabecular thickness at 10 to 20 mg/kg/day, po for 30 days by microcomputed tomographic analysis relative to control; type: functional, Trabecula
Method in brief: (§2)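 Female rats, 12 weeks old, underwent bilateral ovariectomy; sham, OVX-vehicle and ip PTH 20 μg/kg/day groups were included; n = 8. Oral dosing at 1, 10 and 20 mg/kg/day in 5% ethanol/95% water began 3 days post-surgery, once daily for 30 days. Lumbar vertebrae were scanned by μCT for BV/TV, Tb.Th, Tb.N, Tb.Sp and BMD.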

Rattus norvegicus [4] = assay: Antiosteoporotic activity in ovariectomized rat assessed as increase in trabecular bone volume fraction at 1 mg/kg/day, po for 30 days by microcomputed tomographic analysis; type: functional, organism-based; details: Trabecula
Method in brief: (§3)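 Ovariectomized 12-week-old female rats dosed orally once daily with 9a (1, 10, 20 mg/kg/day, 5% ethanol vehicle) for 30 days, beginning 3 days after surgery, n = 8 per group. Lumbar vertebrae were collected after CO2 euthanasia and scanned by micro-CT for BV/TV, Tb.Th, Tb.N, Tb.Sp and BMD.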

Rattus norvegicus [5] = assay: Effect on liver morphology in ovariectomized rat at 10 to 20 mg/kg/day, po for 30 days by hematoxylin-eosin staining-based light microscopic analysis; type: ADME, organism-based; parameters: route oral; details: in vivo, 720 h
Method in brief: (§4)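 OVX rats dosed orally with 9a (1, 10, 20 mg/kg/day) for 30 days from 3 days post-surgery. Uteri and livers were collected at the end, then sectioned, stained and examined by light microscopy for endometrial luminal epithelium, glands and liver morphology/pathology.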

Rattus norvegicus [6] = assay: Effect on brain serotonin level in ovariectomized rat at 1 to 20 mg/kg/day, po for 30 days by RP-HPLC analysis; type: functional, organism-based
Method in brief: (§5)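 Female rats, 12 weeks old (220 g), bilateral ovariectomy under ip pentobarbital; from 3 days after surgery, 9a given orally once daily at 1, 10 or 20 mg/kg in 5% ethanol/95% water for 30 days, n = 8. Serum (HClO4-deproteinized) or brain homogenate (HClO4 plus NaH2PO4/acetonitrile) run on RP-C18 HPLC with fluorescence detection (ex 290/em 330 nm).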

Rattus norvegicus [7] = assay: Antiosteoporotic activity in ovariectomized rat assessed as increase in trabecular thickness at 1 mg/kg/day, po for 30 days by microcomputed tomographic analysis; type: functional, organism-based; details: Trabecula; method in brief: as §3
Rattus norvegicus [8] = assay: Antiosteoporotic activity in ovariectomized rat assessed as increase in bone mineral density at 1 mg/kg/day, po for 30 days by microcomputed tomographic analysis; type: functional, organism-based; method in brief: as §3
Rattus norvegicus [9] = assay: Antiosteoporotic activity in ovariectomized rat assessed as decrease in trabecular separation at 10 to 20 mg/kg/day, po for 30 days by microcomputed tomographic analysis relative to control; type: functional, Trabecula; parameters: scale not given: the % may be the effect or the level left; method in brief: as §2
Rattus norvegicus [10] = assay: Antiosteoporotic activity in ovariectomized rat assessed as increase in trabecular bone volume fraction at 10 to 20 mg/kg/day, po for 30 days by microcomputed tomographic analysis relative to control; type: functional, Trabecula; method in brief: as §2
Rattus norvegicus [11] = assay: Antiosteoporotic activity in ovariectomized rat assessed as increase in trabecular number at 1 mg/kg/day, po for 30 days by microcomputed tomographic analysis; type: functional, organism-based; details: Trabecula; method in brief: as §3
Rattus norvegicus [12] = assay: Antiosteoporotic activity in ovariectomized rat assessed as decrease in serum CTX-1 level at 10 to 20 mg/kg/day, po for 30 days by ELISA; type: functional, organism-based
Method in brief: (§6)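 OVX female rats (12 weeks old), oral 9a at 1, 10 or 20 mg/kg per day in 5% ethanol vehicle, starting 3 days post-surgery, for 30 days, n = 8. Serum was taken at the end, centrifuged and stored at −20 °C. P1NP or CTX-1 was measured by ELISA kit and reported as means ± SD.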

Rattus norvegicus [13] = assay: Antiosteoporotic activity in ovariectomized rat assessed as decrease in trabecular separation at 1 mg/kg/day, po for 30 days by microcomputed tomographic analysis; type: functional, organism-based; details: Trabecula; method in brief: as §3
Rattus norvegicus [14] = assay: Antiosteoporotic activity in ovariectomized po dosed rat assessed as decrease in serum serotonin level administered for 30 days by HPLC analysis; type: functional, organism-based; method in brief: as §5
Rattus norvegicus [15] = assay: Effect on endometrial luminal epithelium with undeveloped endometrial gland in ovariectomized rat at 10 to 20 mg/kg/day, po for 30 days by hematoxylin-eosin staining-based light microscopic analysis; type: ADME, organism-based; parameters: route oral; details: in vivo, 720 h; method in brief: as §4
[16] = Cytotoxicity against rat PC12 cells by MTT assay; type: cell-based; details: pc-12; method in brief: as §1
Rattus norvegicus [17] = assay: Antiosteoporotic activity in ovariectomized rat assessed as decrease in gut serotonin level at 10 mg/kg, po qd for 7 days by HPLC analysis relative to control; type: functional; parameters: scale not given: the % may be the effect or the level left
Method in brief: (§7)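 Female rats, 12 weeks old (220 g), underwent bilateral ovariectomy under ip pentobarbital; sham controls included; n = 5 per group. Oral dosing in vehicle of 5% ethanol/95% water began 3 days post-surgery, once daily for 7 days. Small intestine (jejunum, ileum) was homogenised in 5% HClO4 and mobile phase. Serotonin was read by C18 HPLC with fluorescence detection (ex 290/em 330 nm).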

Rattus norvegicus [18] = assay: Effect on liver pathology in ovariectomized rat at 10 to 20 mg/kg/day, po for 30 days by hematoxylin-eosin staining-based light microscopic analysis; type: ADME, organism-based; parameters: route oral; details: in vivo, 720 h; method in brief: as §4
Rattus norvegicus [19] = assay: Antiosteoporotic activity in ovariectomized rat assessed as increase in bone mineral density at 10 to 20 mg/kg/day, po for 30 days by microcomputed tomographic analysis relative to control; type: functional; method in brief: as §2
Brain = assay: Drug uptake in ovariectomized rat brain at 10 to 20 mg/kg, po qd for 7 days by LC-MS analysis; type: ADME, organism-based; parameters: dose 10-20 mg/kg, route oral; details: in vivo, 168 h
Method in brief: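 OVX rats given oral 9a at 10 or 20 mg/kg once daily for 7 days, starting 3 days after surgery, n = 5. Brain homogenate (about 2.0 g) extracted with 5% HClO4 and ethyl acetate, centrifuged; the organic layer was dried and analysed by LC-MS/MS (limit of detection 12.4 pg).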

Rattus norvegicus [20] = assay: Antiosteoporotic activity in ovariectomized po dosed rat assessed as increase in serum P1NP level administered for 30 days by ELISA; type: functional, organism-based; method in brief: as §6
Rattus norvegicus [21] = assay: Antiosteoporotic activity in ovariectomized rat assessed as decrease in gut serotonin level at 20 mg/kg, po qd for 7 days by HPLC analysis relative to control; type: functional; parameters: scale not given: the % may be the effect or the level left; method in brief: as §7
Rattus norvegicus [22] = assay: Antiosteoporotic activity in ovariectomized rat assessed as increase in trabecular number at 10 to 20 mg/kg/day, po for 30 days by microcomputed tomographic analysis relative to control; type: functional, Trabecula; method in brief: as §2

SMILES: C[C@H]1[C@H](C)CC[C@]2(C(=O)O)CC[C@]3(C)C(=CC[C@@H]4[C@@]5(C)Cc6cnoc6C(C)(C)[C@@H]5CC[C@]43C)[C@H]12
Activity [1]: 2.1%

SMILES: CCOC(=O)CNC(=O)[C@]12CC[C@@H](C)[C@H](C)[C@H]1C1=CC[C@@H]3[C@@]4(C)Cc5c([nH]c6ccc(Cl)cc56)C(C)(C)[C@@H]4CC[C@@]3(C)[C@]1(C)CC2
Activity [1]: 14.7%

SMILES: COC(=O)C(Cc1ccccc1)NC(=O)[C@]12CC[C@@H](C)[C@H](C)[C@H]1C1=CC[C@@H]3[C@@]4(C)CCC(=O)C(C)(C)[C@@H]4CC[C@@]3(C)[C@]1(C)CC2 (stereo partly specified)
Activity [1]: 1.1%

SMILES: CCOC(=O)CNC(=O)[C@]12CC[C@@H](C)[C@H](C)[C@H]1C1=CC[C@@H]3[C@@]4(C)Cc5cnoc5C(C)(C)[C@@H]4CC[C@@]3(C)[C@]1(C)CC2
Activity [1]: 11.1%

IC50 [2]: 400 nM
SMILES: Nc1nc(OC(c2ccc(-c3cccc(F)c3)cc2)C(F)(F)F)cc(-c2ccc(C[C@H](N)C(=O)O)cc2)n1 (stereo partly specified)

SMILES: COC(=O)C(Cc1ccccc1)NC(=O)[C@]12CC[C@@H](C)[C@H](C)[C@H]1C1=CC[C@@H]3[C@@]4(C)CC[C@H](OC(C)=O)C(C)(C)[C@@H]4CC[C@@]3(C)[C@]1(C)CC2 (stereo partly specified)
Activity [1]: 12.4%

SMILES: CCOC(=O)CNC(=O)[C@]12CC[C@@H](C)[C@H](C)[C@H]1C1=CC[C@@H]3[C@@]4(C)Cc5c([nH]c6ccc(Br)cc56)C(C)(C)[C@@H]4CC[C@@]3(C)[C@]1(C)CC2
Activity [1]: 1.7%

SMILES: COC(=O)C(Cc1ccccc1)NC(=O)[C@]12CC[C@@H](C)[C@H](C)[C@H]1C1=CC[C@@H]3[C@@]4(C)Cc5cnn(-c6ccc(F)cc6)c5C(C)(C)[C@@H]4CC[C@@]3(C)[C@]1(C)CC2 (stereo partly specified)
Activity [1]: 2%

SMILES: C[C@H]1[C@H](C)CC[C@]2(C(=O)NCCC3CCN(Cc4ccccc4)CC3)CC[C@]3(C)C(=CC[C@@H]4[C@@]5(C)Cc6nc7ccccc7nc6C(C)(C)[C@@H]5CC[C@]43C)[C@H]12
Activity [1]: 59.5%

SMILES: CCOC(=O)CNC(=O)[C@]12CC[C@@H](C)[C@H](C)[C@H]1C1=CC[C@@H]3[C@@]4(C)Cc5nc6ccccc6nc5C(C)(C)[C@@H]4CC[C@@]3(C)[C@]1(C)CC2
Activity (Rattus norvegicus [3]): 24% | Activity (Rattus norvegicus [4]): inactive | Activity (Rattus norvegicus [5]): Non-toxic | Activity (Rattus norvegicus [6]): inactive | Activity (Rattus norvegicus [7]): inactive | Activity (Rattus norvegicus [8]): inactive | Activity (Rattus norvegicus [9]): -24.9% | Activity (Rattus norvegicus [10]): 28% | Activity (Rattus norvegicus [11]): inactive | Activity [1]: 1% | Activity (Rattus norvegicus [12]): inactive | Activity (Rattus norvegicus [13]): inactive | Activity (Rattus norvegicus [14]): Dose-dependent effect | Activity (Rattus norvegicus [15]): Non-toxic | Activity [16]: Non-toxic | Activity (Rattus norvegicus [17]): 34% | Activity (Rattus norvegicus [18]): Non-toxic | Activity (Rattus norvegicus [19]): 22.6% | Drug uptake (Brain): Not Active | Activity (Rattus norvegicus [20]): Dose-dependent effect | Activity (Rattus norvegicus [21]): 36% | Activity (Rattus norvegicus [22]): 43.3%
